Experimental data: ChEMBL document CHEMBL1124777, “Specific bradycardic agents. 1. Chemistry, pharmacology, and structure-activity relationships of substituted benzazepinones, a-new class of compounds exerting antiischemic properties” (1990)
In brackets after ≈: the same amount, converted by molar mass.

Key:
Rattus norvegicus = assay: Bradycardic activity measured as a percentage decrease of heart rate after 5 mg/kg intravenous administration in anesthetized rats; type: functional
Summary of the method: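 Male Chbb:THOM rats (200–250 g) were anesthetized with pentobarbital sodium 50 mg/kg ip, with tracheal cannulation and artificial respiration. Heart rate was recorded continuously by an ECG-triggered beat-to-beat tachograph. Dose was 5 mg/kg iv via the jugular vein. Rate was read at 2, 5 and 20 min, and the reduction taken at 5 min.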

Felis catus [1] = assay: Evaluated in vivo for bradycardic activity in anesthetized cat as a measure of % decrease of heart rate after 1 mg/Kg intravenous administration of the compound.; type: functional
Felis catus [2] = assay: Evaluated in vivo for bradycardic activity in anesthetized cat as a measure of percent decrease of heart rate after 1 mg/kg intravenous administration; type: functional
Cavia porcellus [3] = species on record: Cavia porcellus; assay: Evaluated in vitro for the effect on spontaneous rate in isolated guinea pig atria; type: functional
Summary of the method: (§1)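 Spontaneously beating guinea pig atria (either sex, 300–500 g) were held in modified Tyrode's solution gassed with 98% O₂/2% CO₂, at 1 g resting tension and 37 °C. Equilibration lasted at least 30 min, until rate varied by no more than 5 beats/min. Recording was isometric. EC₃₀ is the concentration lowering predrug rate by 30%, given with 95% confidence limits.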

Oryctolagus cuniculus = species on record: Oryctolagus cuniculus; assay: Evaluated in vitro for the effect on K+ induced aortic contraction in isolated aortic strips of rabbit; type: functional; conditions: Aorta
[4] = Ratio between the EC30 values of aortic contracture and atrial rate; type: functional, Cardiac atrium
Summary of the method: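 Guinea pig atria (300–500 g, either sex) in modified Tyrode's gassed with 98% O2/2% CO2, resting tension 1 g. Rate measured in spontaneously beating atria at 37 °C after at least 30 min equilibration. Rabbit aortic strips contracted with 40 mM KCl plus 1.8 mM CaCl2 to a plateau. EC30 is the concentration relaxing the contracture, or lowering the predrug rate, by 30%.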

[5] = Ratio between the EC30 values of atrial contractility and atrial rate; type: functional, Cardiac atrium
Summary of the method: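 Isolated guinea pig atria (300–500 g, either sex) in modified Tyrode's gassed with 98% O2/2% CO2, resting tension 1 g, isometric recording. Rate measured in spontaneously beating atria at 37 °C after ≥30 min equilibration. Contractility (g) measured in left atria paced at 2.5 Hz (3 ms pulses, 1.5× threshold), 30 °C, 20 min equilibration. EC30 is the concentration lowering the predrug value by 30%.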

Cavia porcellus [6] = species on record: Cavia porcellus; assay: Evaluated in vitro for its effect on atrial contractility in electrically stimulated isolated guinea pig left atria; conditions: Cardiac atrium
Cavia porcellus [7] = species on record: Cavia porcellus; assay: Evaluated in vitro for the effect on spontaneous atrial rate in isolated guinea pig atria; type: functional; conditions: Cardiac atrium; summary of the method: as §1

SMILES: COc1ccc(CCN(CCCN2CCc3cc(OC)c(OC)cc3CC2=O)CCc2ccc(OC)c(OC)c2)cc1OC
- Decrease (Rattus norvegicus): -28%

SMILES: COc1ccc(CCSCCCN2CCc3cc(OC)c(OC)cc3CC2=O)cc1OC
- Decrease (Rattus norvegicus): 1%

SMILES: COc1cc2c(cc1OC)CC(=O)N(CCCN(C)CCc1c(Cl)cccc1Cl)CC2.Cl.Cl.Cl.Cl
- Decrease (Rattus norvegicus): -13%

SMILES: COc1cc2c(cc1OC)CC(=O)N(CCCN(C)CCc1ccc(N(C)C)cc1)CC2.Cl.Cl
- Decrease (Rattus norvegicus): -60%

SMILES: COc1cc2c(cc1OC)CC(=O)N(CCCN(C)CCc1ccccc1)CC2.Cl.Cl
- Decrease (Rattus norvegicus): -52%

SMILES: COc1cc2c(cc1OC)CC(=O)N(CCCN(C)CCc1ccc(C(C)(C)C)cc1)CC2.Cl.Cl
- Decrease (Rattus norvegicus): -58%

SMILES: COc1ccc(CC[S+]([O-])CCCN2CCc3cc(OC)c(OC)cc3CC2=O)cc1OC (stereo not drawn)
- Decrease (Rattus norvegicus): -4%

SMILES: COc1cc2c(cc1O)CC(=O)N(CCCN(C)CCc1ccc(OC)c(OC)c1)CC2
- Decrease (Rattus norvegicus): -29%

SMILES: COc1cc2c(cc1OC)CC(=O)N(CCCN(C)CCc1ccc(OCc3ccccc3)cc1)CC2
- Decrease (Rattus norvegicus): -27%

SMILES: COc1ccc(CCN(CCCN2CCc3cc(OC)c(OC)cc3CC2=O)C(C)=O)cc1OC
- Decrease (Rattus norvegicus): -3%

SMILES: COc1ccc(NCCCN(C)CCCN2CCc3cc(OC)c(OC)cc3CC2=O)cc1OC
- Decrease (Rattus norvegicus): -51%

SMILES: COc1cc2c(cc1OC)CC(=O)N(CCCN(C)CCc1ccc(N)cc1)CC2
- Decrease (Rattus norvegicus): -30%

SMILES: CCOC(=O)N(CCCN1CCc2cc(OC)c(OC)cc2CC1=O)CCc1ccc(OC)c(OC)c1
- Decrease (Rattus norvegicus): -8%

SMILES: COc1ccc(CN(C)CCCN2CCc3cc(OC)c(OC)cc3CC2=O)cc1OC
- Decrease (Rattus norvegicus): -26%

SMILES: CCCCOc1ccc(CCN(C)CCCN2CCc3cc(OC)c(OC)cc3CC2=O)cc1
- Decrease (Rattus norvegicus): -55%

SMILES: COc1ccc(N(C)CCCN2CCc3cc(OC)c(OC)cc3CC2=O)cc1OC
- Decrease (Rattus norvegicus): -17%

SMILES: COc1ccc(CC[N+](C)(C)CCCN2CCc3cc(OC)c(OC)cc3CC2=O)cc1OC.[I-]
- Decrease (Rattus norvegicus): -9%

SMILES: COc1ccc(NCCN(C)CCCN2CCc3cc(OC)c(OC)cc3CC2=O)cc1OC
- Decrease (Rattus norvegicus): -39%

SMILES: COc1ccc(CCN(C)CC(O)CN2CCc3cc(OC)c(OC)cc3CC2=O)cc1OC (stereo not drawn)
- Decrease (Rattus norvegicus): -28%

SMILES: COc1ccc(CCN(C)CCCN2CCCc3cc(OC)c(OC)cc3C2=O)cc1OC
- Decrease (Felis catus [1]): -8%

SMILES: COc1ccc(CCS(=O)(=O)CCCN2CCc3cc(OC)c(OC)cc3CC2=O)cc1OC
- Decrease (Rattus norvegicus): -1%

SMILES: COc1ccc(CCN(C)CCCN2CCc3cc(O)c(O)cc3CC2=O)cc1OC
- Decrease (Rattus norvegicus): -30%

SMILES: COc1cc2c(cc1OC)CC(=O)N(CCCN(C)CCc1ccc(Cl)cc1)CC2.Cl
- Decrease (Rattus norvegicus): -55%

SMILES: COc1ccc2c(c1)CC(=O)N(CCCN(C)CCc1ccc(OC)c(OC)c1)CC2.Cl.Cl
- Decrease (Rattus norvegicus): -44%

SMILES: COc1ccc(CCN(C)CC(C)CN2CCc3cc(OC)c(OC)cc3CC2=O)cc1OC.Cl (stereo not drawn)
- Decrease (Rattus norvegicus): -43%

SMILES: COc1ccc(CCN(C)CCCN2CCc3ccc(OC)c(OC)c3CC2=O)cc1OC.Cl
- Decrease (Rattus norvegicus): -34%

SMILES: COc1ccc(SCCCN(C)CCCN2CCc3cc(OC)c(OC)cc3CC2=O)cc1OC.Cl
- Decrease (Rattus norvegicus): -47%

SMILES: COc1ccc(CCN(C)CCCN2CCc3cc(C)c(C)cc3CC2=O)cc1OC.Cl.Cl
- Decrease (Rattus norvegicus): -49%

SMILES: COc1ccc(CCN(C)CCCN2CCc3cc4c(cc3CC2=O)OCCO4)cc1OC.Cl
- Decrease (Rattus norvegicus): -49%

SMILES: COc1ccc2c(c1)CCN(CCCN(C)CCc1ccc(OC)c(OC)c1)C(=O)C2.Cl
- Decrease (Rattus norvegicus): -31%

SMILES: COc1cc2c(cc1OC)CC(=O)N(CCCN(C)CCc1cc(OC)c(OC)c(OC)c1)CC2.Cl
- Decrease (Rattus norvegicus): -21%

SMILES: COc1cc2c(cc1OC)CC(=O)N(CCCN(C)CCc1ccc(O)cc1)CC2.Cl
- Decrease (Rattus norvegicus): -33%

SMILES: COc1cc2c(cc1O)CCN(CCCN(C)CCc1ccc(OC)c(OC)c1)C(=O)C2.Cl
- Decrease (Rattus norvegicus): -47%

SMILES: COc1ccc(CCN(C)CCCN2CCc3cc(OC)c(OC)cc3C2=O)cc1OC.Cl
- Decrease (Felis catus [1]): -29%

SMILES: COc1ccc(CCN(C)CCCN2CCc3cc4c(cc3CC2=O)OCO4)cc1OC.Cl
- Decrease (Rattus norvegicus): -42%

SMILES: COc1ccc(CCN(C)CCCN2CCc3cc(OC)c(OC)cc3CC2=O)cc1.Cl
- Decrease (Rattus norvegicus): -42%

SMILES: COc1cc(OC)c(CCN(C)CCCN2CCc3cc(OC)c(OC)cc3CC2=O)c(OC)c1.Cl
- Decrease (Rattus norvegicus): -25%

SMILES: COc1ccc(SCCN(C)CCCN2CCc3cc(OC)c(OC)cc3CC2=O)cc1OC.Cl
- Decrease (Rattus norvegicus): -44%

SMILES: COc1ccc(CCN(C)CCCN2Cc3cc(OC)c(OC)cc3C2=O)cc1OC.Cl
- Decrease (Felis catus [2]): -16%
- EC30 (Cavia porcellus [3]): 0.608 µg/mL
- EC30 (Oryctolagus cuniculus): 21.3 µg/mL
- Ratio [4]: 35
- Ratio [5]: 154
- EC30 (Cavia porcellus [6]): 93.6 µg/mL

SMILES: COc1cc2c(cc1OC)CC(=O)N(CCCN(C)CCc1ccc([N+](=O)[O-])cc1)CC2.Cl
- Decrease (Rattus norvegicus): -41%

SMILES: COc1ccc(CCCCCN(C)CCCN2CCc3cc(OC)c(OC)cc3CC2=O)cc1OC.Cl
- Decrease (Rattus norvegicus): -36%

SMILES: COc1ccc(OCCCCN(C)CCCN2CCc3cc(OC)c(OC)cc3CC2=O)cc1OC.Cl
- Decrease (Rattus norvegicus): -37%

SMILES: COc1ccc(CCCCN(C)CCCN2CCc3cc(OC)c(OC)cc3CC2=O)cc1OC.Cl
- Decrease (Rattus norvegicus): -46%

SMILES: COc1ccc(CCCN(C)CCCN2CCc3cc(OC)c(OC)cc3CC2=O)cc1OC.Cl
- Decrease (Rattus norvegicus): -55%

SMILES: COc1ccc(CCNCCCN2CCc3cc(OC)c(OC)cc3CC2=O)cc1OC.Cl
- Decrease (Rattus norvegicus): -66%

SMILES: C=CCN(CCCN1CCc2cc(OC)c(OC)cc2CC1=O)CCc1ccc(OC)c(OC)c1.Cl
- Decrease (Rattus norvegicus): -65%

SMILES: COc1ccc(CCN(C)CCCN2CCc3ccccc3CC2=O)cc1OC.Cl
- Decrease (Rattus norvegicus): -35%

SMILES: COc1cc2c(cc1OC)CC(=O)N(CCCN(C)CCc1ccc(OS(C)(=O)=O)cc1)CC2.Cl
- Decrease (Rattus norvegicus): -46%

SMILES: COc1ccc(OCCCN(C)CCCN2CCc3cc(OC)c(OC)cc3CC2=O)cc1OC.Cl
- Decrease (Rattus norvegicus): -63%

SMILES: COc1ccc(OCCN(C)CCCN2CCc3cc(OC)c(OC)cc3CC2=O)cc1OC.Cl
- Decrease (Rattus norvegicus): -59%

SMILES: COc1ccc(CCN(C)CCN2CCc3cc(OC)c(OC)cc3CC2=O)cc1OC.Cl
- Decrease (Rattus norvegicus): -13%

SMILES: COc1cc2c(cc1OC)CC(=O)N(CCCN(C)CCc1ccc(Cl)c(Cl)c1)CC2.Cl.Cl
- Decrease (Rattus norvegicus): -47%

SMILES: CCCN(CCCN1CCc2cc(OC)c(OC)cc2CC1=O)CCc1ccc(OC)c(OC)c1.Cl
- Decrease (Rattus norvegicus): -56%

SMILES: COc1ccc(CCN(C)CCCCN2CCc3cc(OC)c(OC)cc3CC2=O)cc1OC.Cl
- Decrease (Rattus norvegicus): -33%

SMILES: COc1ccc(CCN(C)CCCN2CCc3c(OC)ccc(OC)c3CC2=O)cc1OC.Cl
- Decrease (Rattus norvegicus): -21%

SMILES: COc1ccc(CCN(C)CCCN2CCc3c(C)c(C)c(C)c(C)c3CC2=O)cc1OC.Cl
- Decrease (Rattus norvegicus): -41%

SMILES: COc1ccc(CCN(C)CCC[C@@](C#N)(c2ccc(OC)c(OC)c2)C(C)C)cc1OC [(S)-VERAPAMIL]
- EC30 (Cavia porcellus [7]): 0.0694 µg/mL (≈ 0.153 µM)
- EC30 (Oryctolagus cuniculus): 0.0284 µg/mL (≈ 0.0625 µM)
- Ratio [4]: 0.409
- Ratio [5]: 0.88
- EC30 (Cavia porcellus [6]): 0.0611 µg/mL (≈ 0.134 µM)

SMILES: COc1ccc([C@@H]2Sc3ccccc3N(CCN(C)C)C(=O)[C@@H]2OC(C)=O)cc1 [DILTIAZEM]
- EC30 (Cavia porcellus [7]): 0.14 µg/mL (≈ 0.338 µM)
- EC30 (Oryctolagus cuniculus): 0.0741 µg/mL (≈ 0.179 µM)
- Ratio [4]: 0.53
- Ratio [5]: 19.5
- EC30 (Cavia porcellus [6]): 2.73 µg/mL (≈ 6.59 µM)

SMILES: COC(=O)C1=C(C)NC(C)=C(C(=O)OC)C1c1ccccc1[N+](=O)[O-] [NIFEDIPINE]
- EC30 (Cavia porcellus [7]): 0.11 µg/mL (≈ 0.318 µM)
- EC30 (Oryctolagus cuniculus): 0.00397 µg/mL (≈ 0.0115 µM)
- Ratio [4]: 0.036
- Ratio [5]: 0.135
- EC30 (Cavia porcellus [6]): 0.0149 µg/mL (≈ 0.043 µM)

SMILES: COc1ccc(CCN(C)CCCN2CCc3cc(OC)c(OC)cc3CC2=O)cc1OC.Cl [ZATEBRADINE HYDROCHLORIDE]
- Decrease (Felis catus [1]): -56%
- EC30 (Cavia porcellus [7]): 0.03 µg/mL
- Decrease (Rattus norvegicus): -56%
- EC30 (Oryctolagus cuniculus): 15 µg/mL
- Ratio [4]: 500
- Ratio [5]: 3600
- EC30 (Cavia porcellus [6]): 108 µg/mL
